Data set [1] relates to Trypanosoma cruzi. Put plainly: Antitrypanosomal activity against bloodstream trypomastigote stage of Trypanosoma cruzi Y infected in monkey LLC-MK2 cells measured after 24 hrs by neubauer chamber method. Particulars: LLC-MK2, in Primates. It counts as functional. In a few lines:
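Y strain trypomastigotes taken from LLC-MK2 culture supernatant and held in RPMI-1640 with 10% FBS. Seeded at 4×10^5 cells/well and treated in triplicate for 24 h at 37 °C, 5% CO2. Motile parasites counted in a Neubauer chamber against untreated wells. IC50 by nonlinear regression from at least seven concentrations. Experiment repeated; SD < 10% of mean required.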

The subject of data set [2] is Trypanosoma cruzi. Put plainly: Antitrypanosomal activity against Trypanosoma cruzi Dm28c epimastigotes measured after 4 to 5 days by neubauer chamber method. It counts as functional. A digest of the protocol:
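Dm28c epimastigotes in LIT with 10% FBS, 1% hemin and gentamycin at 27 °C. Seeded at 10^6 cells/well and treated in triplicate for 4 days (table footnote: 5 days). Parasites counted in a Neubauer chamber against untreated wells as 100%. IC50 by nonlinear regression from at least five concentrations. Experiment repeated; only values with SD < 10% of mean kept.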

Data set [3] is described as follows: Cytotoxicity against mouse J774A.1 cells after 24 to 72 hrs by MTT assay. It counts as cell-based, J774.A1. Particulars: read-out: MNCC. A digest of the protocol: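 J774A.1 macrophages in DMEM with 10% heat-inactivated FBS at 37 °C, 5% CO2. Seeded at 1×10^5 cells/well, 24 h preincubation, then compounds at 1–100 µg/mL for 72 h (table footnote: viability at 24 h). MTT 2 h, formazan dissolved in DMSO, absorbance read at 570 nm. Highest non-cytotoxic concentration reported.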
(In general: Tetrazolium dyes change colour on reduction, which living cells bring about.)

Data set [4] can be described thus: Selectivity index, ratio of highest non-cytotoxic concentration for mouse J774A.1 cells to CC50 for bloodstream trypomastigote stage of Trypanosoma cruzi Y infected in monkey LLC-MK2 cells. The format is toxicity, cell-based. The settings on record: read-out: Selectivity Index. A digest of the protocol:
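Selectivity index is the highest non-cytotoxic concentration in J774A.1 macrophages divided by the 50% value against Y strain trypomastigotes measured after 24 h.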

Data set [5] concerns Trypanosoma cruzi. As to the kind of experiment: Potency index, ratio of benznidazole CC50 to compound CC50 for bloodstream trypomastigote stage of Trypanosoma cruzi Y infected in monkey LLC-MK2 cells. It counts as functional.
In data set [6] the test system is Trypanosoma cruzi. Put plainly: Potency index, ratio of benznidazole CC50 to compound CC50 for Trypanosoma cruzi Dm28c epimastigotes. The format is functional.
The test system of data set [7] is Trypanosoma cruzi. As to the kind of experiment: Induction of apoptosis in bloodstream trypomastigote stage of Trypanosoma cruzi Y infected in monkey LLC-MK2 cells assessed as necrotic cells at 1.6 uM measured after 24 hrs by Annexin-V-FITC/propidium iodide staining based flow cytometric method (reference value: 0.014%). The format is functional.
Data set [8] relates to Trypanosoma cruzi. Put plainly: Induction of apoptosis in bloodstream trypomastigote stage of Trypanosoma cruzi Y infected in monkey LLC-MK2 cells assessed as necrotic cells at 3.2 uM measured after 24 hrs by Annexin-V-FITC/propidium iodide staining based flow cytometric method (reference value: 0.014%). It counts as functional.
Data set [9] has as its system Trypanosoma cruzi. Put plainly: Induction of apoptosis in bloodstream trypomastigote stage of Trypanosoma cruzi Y infected in monkey LLC-MK2 cells assessed as late apoptotic cells at 1.6 uM measured after 24 hrs by Annexin-V-FITC/propidium iodide staining based flow cytometric method (reference value: 0.27%). It counts as functional. (In general: Flow cytometry measures light scatter and fluorescence of single cells or particles in a stream.)

For data set [10], the system named is Trypanosoma cruzi. Put plainly: Induction of apoptosis in bloodstream trypomastigote stage of Trypanosoma cruzi Y infected in monkey LLC-MK2 cells assessed as late apoptotic cells at 3.2 uM measured after 24 hrs by Annexin-V-FITC/propidium iodide staining based flow cytometric method (reference value: 0.27%). It counts as functional.
Data set [11] deals with Trypanosoma cruzi. As to the kind of experiment: Induction of apoptosis in bloodstream trypomastigote stage of Trypanosoma cruzi Y infected in monkey LLC-MK2 cells assessed as early apoptotic cells at 1.6 uM measured after 24 hrs by Annexin-V-FITC/propidium iodide staining based flow cytometric method (reference value: 0.31%). It counts as functional.
Data set [12] relates to Trypanosoma cruzi. Put plainly: Induction of apoptosis in bloodstream trypomastigote stage of Trypanosoma cruzi Y infected in monkey LLC-MK2 cells assessed as early apoptotic cells at 3.2 uM measured after 24 hrs by Annexin-V-FITC/propidium iodide staining based flow cytometric method (reference value: 0.31%). The format is functional.
Data set [13] has as its target Cruzipain (Trypanosoma cruzi) (UniProt P25779). Put plainly: Inhibition of Trypanosoma cruzi cruzain at 50 uM using Z-phe-Arg-aminomethylcoumarin as substrate pretreated for 10 mins measured for 5 mins by fluorometric method relative to control. In a few lines:
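Cruzain at 0.5 nM in 0.1 M sodium acetate pH 5.5 with 0.1 mM β-mercaptoethanol and 0.01% Triton X-100. Compound screened at 50 µM after a 10-min preincubation with enzyme, then 2.5 µM Z-FR-AMC added. AMC fluorescence (ex 340/em 440 nm) followed for 5 min. Activity taken from initial rates relative to a DMSO control. Two independent experiments, each in triplicate.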

Data set [14] concerns Trypanosoma cruzi. Put plainly: Induction of apoptosis in bloodstream trypomastigote stage of Trypanosoma cruzi Y infected in monkey LLC-MK2 cells assessed as necrotic cells at 1.2 uM measured after 24 hrs by Annexin-V-FITC/propidium iodide staining based flow cytometric method (reference value: 0.014%). The format is functional.
Data set [15] relates to Trypanosoma cruzi. As to the kind of experiment: Induction of apoptosis in bloodstream trypomastigote stage of Trypanosoma cruzi Y infected in monkey LLC-MK2 cells assessed as necrotic cells at 2.4 uM measured after 24 hrs by Annexin-V-FITC/propidium iodide staining based flow cytometric method (reference value: 0.014%). It counts as functional.
The test system of data set [16] is Trypanosoma cruzi. Put plainly: Induction of apoptosis in bloodstream trypomastigote stage of Trypanosoma cruzi Y infected in monkey LLC-MK2 cells assessed as late apoptotic cells at 1.2 uM measured after 24 hrs by Annexin-V-FITC/propidium iodide staining based flow cytometric method (reference value: 0.27%). The format is functional.
For data set [17], the system named is Trypanosoma cruzi. Put plainly: Induction of apoptosis in bloodstream trypomastigote stage of Trypanosoma cruzi Y infected in monkey LLC-MK2 cells assessed as late apoptotic cells at 2.4 uM measured after 24 hrs by Annexin-V-FITC/propidium iodide staining based flow cytometric method (reference value: 0.27%). It counts as functional.
Data set [18] relates to Trypanosoma cruzi. As to the kind of experiment: Induction of apoptosis in bloodstream trypomastigote stage of Trypanosoma cruzi Y infected in monkey LLC-MK2 cells assessed as early apoptotic cells at 1.2 uM measured after 24 hrs by Annexin-V-FITC/propidium iodide staining based flow cytometric method (reference value: 0.31%). The format is functional.
Data set [19] has as its system Trypanosoma cruzi. Put plainly: Induction of apoptosis in bloodstream trypomastigote stage of Trypanosoma cruzi Y infected in monkey LLC-MK2 cells assessed as early apoptotic cells at 2.4 uM measured after 24 hrs by Annexin-V-FITC/propidium iodide staining based flow cytometric method (reference value: 0.31%). It counts as functional.
The subject of data set [20] is Trypanosoma cruzi. As to the kind of experiment: Induction of apoptosis in bloodstream trypomastigote stage of Trypanosoma cruzi Y infected in monkey LLC-MK2 cells assessed as viable cells at 1.2 uM measured after 24 hrs by Annexin-V-FITC/propidium iodide staining based flow cytometric method (reference value: 99.4%). The format is functional.
Data set [21] has as its system Trypanosoma cruzi. Put plainly: Induction of apoptosis in bloodstream trypomastigote stage of Trypanosoma cruzi Y infected in monkey LLC-MK2 cells assessed as viable cells at 2.4 uM measured after 24 hrs by Annexin-V-FITC/propidium iodide staining based flow cytometric method (reference value: 99.4%). The format is functional.
Data set [22] deals with Trypanosoma cruzi. Put plainly: Induction of apoptosis in bloodstream trypomastigote stage of Trypanosoma cruzi Y infected in monkey LLC-MK2 cells assessed as necrotic cells at 5 uM measured after 24 hrs by Annexin-V-FITC/propidium iodide staining based flow cytometric method (reference value: 0.014%). The format is functional.
In data set [23] the test system is Trypanosoma cruzi. As to the kind of experiment: Induction of apoptosis in bloodstream trypomastigote stage of Trypanosoma cruzi Y infected in monkey LLC-MK2 cells assessed as necrotic cells at 2.5 uM measured after 24 hrs by Annexin-V-FITC/propidium iodide staining based flow cytometric method (reference value: 0.014%). It counts as functional.
In data set [24] the test system is Trypanosoma cruzi. As to the kind of experiment: Induction of apoptosis in bloodstream trypomastigote stage of Trypanosoma cruzi Y infected in monkey LLC-MK2 cells assessed as late apoptotic cells at 2.5 uM measured after 24 hrs by Annexin-V-FITC/propidium iodide staining based flow cytometric method (reference value: 0.27%). The format is functional.
Data set [25] has as its system Trypanosoma cruzi. As to the kind of experiment: Induction of apoptosis in bloodstream trypomastigote stage of Trypanosoma cruzi Y infected in monkey LLC-MK2 cells assessed as early apoptotic cells at 2.5 uM measured after 24 hrs by Annexin-V-FITC/propidium iodide staining based flow cytometric method (reference value: 0.31%). It counts as functional.
For data set [26], the system named is Trypanosoma cruzi. As to the kind of experiment: Induction of apoptosis in bloodstream trypomastigote stage of Trypanosoma cruzi Y infected in monkey LLC-MK2 cells assessed as late apoptotic cells at 5 uM measured after 24 hrs by Annexin-V-FITC/propidium iodide staining based flow cytometric method (reference value: 0.27%). The format is functional.
For data set [27], the system named is Trypanosoma cruzi. Put plainly: Induction of apoptosis in bloodstream trypomastigote stage of Trypanosoma cruzi Y infected in monkey LLC-MK2 cells assessed as early apoptotic cells at 5 uM measured after 24 hrs by Annexin-V-FITC/propidium iodide staining based flow cytometric method (reference value: 0.31%). It counts as functional.

The source of these data is ChEMBL document CHEMBL4049394, “Desing and synthesis of potent anti-Trypanosoma cruzi agents new thiazoles derivatives which induce apoptotic parasite death” (Eur J Med Chem, 2017).

SMILES strings stand for the structures.

Chain of Cruzipain (Trypanosoma cruzi) (P25779 123-467 limits assumed): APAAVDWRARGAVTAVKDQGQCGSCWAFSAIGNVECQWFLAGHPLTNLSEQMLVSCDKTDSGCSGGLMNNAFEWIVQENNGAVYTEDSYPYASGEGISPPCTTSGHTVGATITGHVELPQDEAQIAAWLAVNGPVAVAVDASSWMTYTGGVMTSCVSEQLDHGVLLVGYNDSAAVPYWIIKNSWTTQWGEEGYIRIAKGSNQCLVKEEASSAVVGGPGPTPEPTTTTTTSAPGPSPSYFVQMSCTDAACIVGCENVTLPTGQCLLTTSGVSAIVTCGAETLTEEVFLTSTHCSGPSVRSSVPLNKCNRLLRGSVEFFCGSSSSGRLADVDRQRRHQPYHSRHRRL

Take `C/C(=N\N=c1/scc(-c2ccc(Cl)cc2Cl)n1-c1ccccc1)c1ccccn1`: the CC50 in the data set on Trypanosoma cruzi [1] is 1.6 µM; in the data set on Trypanosoma cruzi [2] it was 2.7 µM. Further, in [3], the MNTC was found to be 81 µM. Moreover, the selectivity ratio in [4] was 50 to 51. Further, the Ratio is reported as 4 - 5 with Trypanosoma cruzi [5] and 18 in the data set on Trypanosoma cruzi [6]. Also, the Activity with Trypanosoma cruzi [7] is on record as 2.9%; in the data set on Trypanosoma cruzi [8] it was 3.2%; with Trypanosoma cruzi [9], 4%; with Trypanosoma cruzi [10], 4.3%; in the data set with Trypanosoma cruzi [11] it was 39.5%; in the data set with Trypanosoma cruzi [12], 39.4%.
For orientation: inhibition means the percentage by which the read-out fell short of the control. Turning to `COc1ccc(-c2cs/c(=N\N=C(/C)c3ccccn3)n2-c2ccccc2)cc1`, the CC50 with Trypanosoma cruzi [1] is 1.2 µM; in the data set on Trypanosoma cruzi [2] it was 5 µM. In [3], the MNTC is 477 µM. Besides, in [4], the selectivity ratio is 397 to 398. Moreover, the Ratio was 4 - 5 in the data set with Trypanosoma cruzi [5] and 10 in the data set on Trypanosoma cruzi [6]. The inhibition in data set [13] came out at 48%. The Activity in the data set on Trypanosoma cruzi [14] was 2.99 - 3.53%; in the data set with Trypanosoma cruzi [15] it was 2.3 - 3.48%; in the data set on Trypanosoma cruzi [16], 3.61 - 4.8%; in the data set on Trypanosoma cruzi [17] it was 3.67 - 4.5%; in the data set with Trypanosoma cruzi [18] it was 38.6 - 39.6%; in the data set with Trypanosoma cruzi [19] it was 36.4 - 38.9%. For the same compound, the Activity in the data set with Trypanosoma cruzi [20] was 53.8%; in the data set with Trypanosoma cruzi [21] it was 55.2%.
Turning to `C/C(=N\NC(=S)Nc1ccccc1)c1ccccn1`, the figures for the CC50 with Trypanosoma cruzi [1] and in the data set with Trypanosoma cruzi [2] were 2.5 µM and 15.4 µM, respectively. In addition, the MNTC in data set [3] worked out at 21 µM. Also, the selectivity ratio in data set [4] is 8.4. Besides, the Activity in the data set on Trypanosoma cruzi [22] is listed as 3.55%; with Trypanosoma cruzi [23], 3.6%; in the data set with Trypanosoma cruzi [24], 5.4%; in the data set on Trypanosoma cruzi [25], 36.8%; in the data set on Trypanosoma cruzi [26] it was 4.8%; in the data set on Trypanosoma cruzi [27] it was 36%.
